For test [1], the system named is eNOS. The test is described as follows: eNOS oxygenase activity, L-[3H]citrulline formation. Format: biochemical, human. Conditions: 50 nM eNOS, 1 μM calmodulin, 0.5 mM Ca2+, 10 μM L-arginine, 37 °C, 5 min, varied peptide concentrations. An outline of the steps:
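Steady-state reaction in 25 mM Tris pH 7.5, 100 mM NaCl, 0.1 mM EGTA, 0.1 mM EDTA, 100 μM β-NADPH, 100 μM H4B and 1 μCi L-[3H]arginine tracer. Read-out was L-[3H]citrulline formed. Activity was normalized as percent of the rate without peptide. Mean ± standard deviation of triplicate experiments.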

The test system of the next test is CaM mutant B1234Q. Nature of the test: Gel mobility-shift assay of peptide binding to CaM mutant B1234Q. Also on record: species or system human. The following applies: CaM:peptide ratio 1:10, 100 μM Ca2+. Put shortly: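 Calmodulin mutant with Glu→Gln at all four Ca2+ sites ([…]), expressed in E. coli BL21(DE3) and purified by heat treatment at 70°C, ammonium sulfate fractionation and gel filtration. Test peptide and mutant were incubated at a 1:10 CaM:peptide ratio for 1 h in 20 mM Tris pH 7.5 with 100 μM Ca2+. Samples ran on 18% nondenaturing, non-reducing PAGE with 100 μM free Ca2+ in gel buffers, then Coomassie staining.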

The subject of another test is CaM. The test is described as follows: Intrinsic tryptophan fluorescence of peptides with CaM. In kind it is binding, human. The following applies: 100 μM Ca2+; 5 μM peptide + 5 μM CaM, 20 mM Tris pH 7.5, excitation 290 nm. Put shortly:
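Test peptides carry tryptophan. Each peptide (5 μM) was measured with or without 5 μM E. coli-expressed wild-type CaM in 20 mM Tris pH 7.5 containing 100 μM Ca2+, with 1 mM EGTA in place of Ca2+ as the low-Ca2+ condition. Intrinsic fluorescence was excited at 290 nm and emission scanned from 300 to 450 nm, 2-nm slits. Intensity and emission peak position were compared.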

The test system of test [2] is eNOS. Nature of the test: Cytochrome c reductase activity of eNOS. Format: biochemical, human. The following applies: 10 μM peptide, with CaM. Put shortly: (§1)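 Purified eNOS in Tris-HCl pH 7.5 with NaCl, 10% glycerol, NADPH and enzyme at 37 °C, with or without each peptide, and with or without CaM plus 100 μM CaCl2. Cytochrome c reduction used cytochrome c as electron acceptor. Ferricyanide reduction used the same mixture with ferricyanide in place of cytochrome c.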

In test [3] the test system is eNOS. The test is described as follows: Ferricyanide reduction by eNOS. The following applies: 10 μM peptide, with CaM. In kind it is biochemical, human. Put shortly:
as §1

Entries after “also recorded” stand apart in the source; their conditions may differ.

In the case of PKFPRVKNWEVGSITYDTLS [Peptide E0], the “Effect on eNOS oxygenase activity (L-citrulline formation), in words” value (“Effect on eNOS oxygenase activity” for short) in the test with eNOS [1] is reported as “did not interfere with eNOS catalytic activity”.

Turning to “RRPKRREIPL^1KVLV^5KAV^8LFACML^14M [Peptide M2]”, the “Binding to B1234Q (disappearance of free B1234Q band)” value with CaM mutant B1234Q is reported as “able to bind B1234Q; also recorded: binds B1234Q with the highest affinity”.

Consider “TKQA^1WRNA^5PRC^8IG^10RIQW^14SNL [Peptide M1]”, for which the “Binding to B1234Q (disappearance of free B1234Q band)” value with CaM mutant B1234Q is “able to bind B1234Q”. In addition, the “Increase in tryptophan fluorescence intensity induced by CaM” value with CaM is recorded as 2 fold.

Take “VTSRIRTQSF^1SLQERQL^8RGAVPW^14 [Peptide E5]”: the “Effect on eNOS oxygenase activity” value with eNOS [1] is on record as “did not interfere with eNOS catalytic activity”.

Consider “YNSSPRPEQHKSY^1KIRF^5NSI^8SCSDPL^14 [Peptide E3]”, for which the “Effect on eNOS oxygenase activity” value in the test with eNOS [1] is “weak inhibition on citrulline formation”. For the same substance, the “Inhibition of cytochrome c reduction” value with eNOS [2] is given as “no effect on electron transfer within reductase domain”. In the test on eNOS [3], the “Inhibition of ferricyanide reduction” value is listed as “no effect on electron transfer within reductase domain”.

Source of the values: paper PMC2702655 (Archives of biochemistry and biophysics, 2009).
